In PubChem BioAssay AID493091 (Sanford-Burnham Center for Chemical Genomics, 2011) one finds inhibition data, which are given here for 25 compounds.

One may read the inhibition as the relative decrease from the control value, in per cent.

Hit rate of the full screen: of about 340,000 compounds, about 3,000 (0.88%) were called active. This excerpt belongs to a sample that is enriched for actives. Values without a mark were called inactive.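 How the source made its calls: active means inhibition above about 50% at 20 µM (limit read from the data); inactive means the rest.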

This assay deals with Carboxy-terminal domain RNA polymerase II polypeptide A small phosphatase 1 (Homo sapiens) (UniProt Q9GZU7). As to the kind of experiment: Scp-1 phosphatase inhibitors, primary screen, biochemical, colorimetric, uHTS (AID 493091).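 Further: plate controls were DMSO wells with enzyme for no effect and wells lacking enzyme for full effect.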 The settings on record: Recombinant Scp1, phosphopeptide, malachite green phosphate absorbance; at 20 µM; active compounds read high. In a few lines: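 Test system: SCP-1 catalytic domain; Buffer or medium: Acidic Tris acetate buffer with magnesium and detergent; Also added: Phosphorylated 17-residue peptide substrate; Compound: single 20 µM dose, 1% DMSO; Schedule: enzyme reaction 45 min at room temperature, colour 5 min, stabilisation 30 min; Signal: Phosphate-binding colour reagent, absorbance read at 630 nm.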
Sequence of Carboxy-terminal domain RNA polymerase II polypeptide A small phosphatase 1 (Homo sapiens) (Q9GZU7 76-261 limits assumed): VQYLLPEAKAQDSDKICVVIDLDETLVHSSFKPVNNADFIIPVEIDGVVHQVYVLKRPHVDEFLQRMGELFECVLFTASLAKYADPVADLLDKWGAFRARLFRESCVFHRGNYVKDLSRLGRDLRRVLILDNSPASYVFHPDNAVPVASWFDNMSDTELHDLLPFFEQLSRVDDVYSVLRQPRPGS
As to `Cc1ncn2cc(-c3ccc(Cl)cc3Cl)[nH]c(=O)c12`, the inhibition is -6.56%.

In the case of `CCCCOC(=O)c1ccc(N2C(=O)CC(N3CCN(C/C=C/c4ccccc4)CC3)C2=O)cc1` (stereo not given), the inhibition is -2.23%.

For the compound `C=CCn1c(=S)[nH]c2scc(-c3ccco3)c2c1=O`, the inhibition was 67.9% (active).

On to `COc1ccc(/C=C/C2=CC(C)(C)NC(=S)N2)c(OC)c1`, for which the inhibition is -2.22%.

Turning to `O=C(c1ccc(F)cc1)N1CCCC(C(=O)N2CCCCC2)C1` (stereo not given), the inhibition is -6.52%.

In the case of `Cc1noc(C)c1NC(=O)Nc1ccc2c(c1)C(=O)N([C@H](C)CO)C[C@H](C)[C@@H](CN(C)C(=O)Nc1ccc(C(F)(F)F)cc1)O2`, the inhibition is 50.3% (active).

As to `Cc1nn2c(NCCN(C)C)c3c(nc2c1-c1ccccc1)CCC3`, the inhibition was -10.7%.

As to `CCOC(=O)C1=C(C)c2ccccc2OC1(C)C(=O)OCC` (stereo not given), the inhibition is 70.1% (active).

Turning to `C[C@@H]1CN([C@@H](C)CO)C(=O)c2cccc(NS(=O)(=O)c3ccc(F)cc3)c2O[C@H]1CN(C)C(=O)NC1CCCCC1`, the inhibition was -0.48%.

For `Cc1ccc(C(=O)Nc2nc(N)n(-c3ccccc3)n2)cc1`, the inhibition was -3.84%.

Take `CCN(CC)C(=O)Oc1ccc(OC(=O)N(CC)CC)cc1`: the inhibition is 7.37%.

On to `Cc1cc(C(=O)OCC(=O)N2c3ccccc3NC(=O)C2(C)C)c(C)n1-c1ccccc1`, for which the inhibition is -10.3%.

Take `O=C(Nc1nc(-c2ccco2)c(-c2ccco2)s1)c1ccco1`: the inhibition is -3.82%.

As for `CCCn1nc(NS(=O)(=O)c2ccc(F)cc2)c2cc3ccccc3nc21`, the inhibition is 3.78%.

Turning to `Cc1nn2c3cc(N4CCOCC4)ccc3nc2c2ccccc12`, the inhibition was 7.49%.

As to `Cc1oc2c(C)c3oc(=O)c(CC(=O)N[C@@H](CC(C)C)C(=O)N[C@@H](Cc4ccccc4)C(=O)O)c(C)c3cc2c1C`, the inhibition is 88% (active).

For `CCCC(=O)Nc1ccccc1N1CCN(C(=O)c2ccccc2)CC1`, the inhibition was -9.5%.

`O=C(Nc1cccc(Br)c1)C1CC(=O)N(C2CCCC2)C1` (stereo not given): the inhibition is -7.74%.

For the compound `CC1CC(C)CN(S(=O)(=O)c2cccc3nonc23)C1` (stereo not given), the inhibition was -1.81%.

For the compound `Cc1ccc(OC(=O)c2ccccc2C(=O)OCC(F)(F)C(F)F)cc1`, the inhibition was -9.39%.

Regarding `CCCCCC(=O)Nc1ccc(S(=O)(=O)Nc2ccc(Cl)nn2)cc1`, the inhibition was 4.6%.

Take `C/C=C\C=C\C(=O)N1CC2(CC(c3cccc(NC(=O)/C(C)=C\C)c3)=NO2)C[C@H]1C(N)=O` (stereo not given in full): the inhibition was 34.8%.

For `O=S(=O)(NC(=S)Nc1ccccc1)c1ccc(F)cc1`, the inhibition is -7.43%.

Take `COc1ccccc1OCCNC(=O)C(CCSC)NC(=O)COc1ccccc1` (stereo not given): the inhibition was -8.06%.

Take `O=C(NCCCc1ccccc1)C1CCC(CNc2c(N3CCCCC3)c(=O)c2=O)CC1` (stereo not given): the inhibition is -5.39%.
